Measured values published in ChEMBL document CHEMBL3352221, “Acyclic tethers mimicking subunits of polysaccharide ligands: selectin antagonists” (ACS Med Chem Lett, 2014).
Active and inactive are the calls of the source. The rule behind the calls is not given here.

How the values were obtained:
E-selectin = target: T1, E-selectin (Homo sapiens, UniProt P16581); assay: Antagonist activity at E-selectin (unknown origin) assessed as adhesion to [3H]thymidine-labelled human HL60 cells by static assay; assay type: cell-based, HL-60
T1 sequence (P16581 whole entry): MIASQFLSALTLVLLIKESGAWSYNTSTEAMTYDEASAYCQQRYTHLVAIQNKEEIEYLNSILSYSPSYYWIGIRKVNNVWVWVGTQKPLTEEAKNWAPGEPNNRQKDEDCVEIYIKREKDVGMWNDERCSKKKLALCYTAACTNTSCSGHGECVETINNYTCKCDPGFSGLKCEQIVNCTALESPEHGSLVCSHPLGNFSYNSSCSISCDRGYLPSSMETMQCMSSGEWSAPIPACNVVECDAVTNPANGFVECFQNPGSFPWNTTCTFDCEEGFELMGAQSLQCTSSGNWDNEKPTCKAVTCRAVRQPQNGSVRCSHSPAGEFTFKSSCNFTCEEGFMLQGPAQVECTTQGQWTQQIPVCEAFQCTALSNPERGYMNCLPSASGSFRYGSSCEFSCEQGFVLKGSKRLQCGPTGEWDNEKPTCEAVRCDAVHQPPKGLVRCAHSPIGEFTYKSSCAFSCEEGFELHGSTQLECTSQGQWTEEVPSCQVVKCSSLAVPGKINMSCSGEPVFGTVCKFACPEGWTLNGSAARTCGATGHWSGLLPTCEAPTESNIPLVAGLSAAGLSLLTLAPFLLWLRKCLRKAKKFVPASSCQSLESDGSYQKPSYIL
Outline: (§1)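 HL-60 cells labelled with [3H]thymidine in the culture medium. Wells precoated with goat anti-human IgG, then E- or P-selectin IgG (per line) captured. Labelled cells incubated on the immobilized selectin with test compound over a dose range. Non-adherent cells washed off, bound radioactivity counted, and IC50 derived from the dose-dependent loss of adherent cells.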

P-selectin [1] = target: T2, P-selectin (Homo sapiens, UniProt P16109); assay: Antagonist activity at P-selectin (unknown origin) assessed as adhesion to [3H]thymidine-labelled human HL60 cells by static assay; assay type: cell-based, HL-60; outline: as §1
T2 sequence (P16109 whole entry): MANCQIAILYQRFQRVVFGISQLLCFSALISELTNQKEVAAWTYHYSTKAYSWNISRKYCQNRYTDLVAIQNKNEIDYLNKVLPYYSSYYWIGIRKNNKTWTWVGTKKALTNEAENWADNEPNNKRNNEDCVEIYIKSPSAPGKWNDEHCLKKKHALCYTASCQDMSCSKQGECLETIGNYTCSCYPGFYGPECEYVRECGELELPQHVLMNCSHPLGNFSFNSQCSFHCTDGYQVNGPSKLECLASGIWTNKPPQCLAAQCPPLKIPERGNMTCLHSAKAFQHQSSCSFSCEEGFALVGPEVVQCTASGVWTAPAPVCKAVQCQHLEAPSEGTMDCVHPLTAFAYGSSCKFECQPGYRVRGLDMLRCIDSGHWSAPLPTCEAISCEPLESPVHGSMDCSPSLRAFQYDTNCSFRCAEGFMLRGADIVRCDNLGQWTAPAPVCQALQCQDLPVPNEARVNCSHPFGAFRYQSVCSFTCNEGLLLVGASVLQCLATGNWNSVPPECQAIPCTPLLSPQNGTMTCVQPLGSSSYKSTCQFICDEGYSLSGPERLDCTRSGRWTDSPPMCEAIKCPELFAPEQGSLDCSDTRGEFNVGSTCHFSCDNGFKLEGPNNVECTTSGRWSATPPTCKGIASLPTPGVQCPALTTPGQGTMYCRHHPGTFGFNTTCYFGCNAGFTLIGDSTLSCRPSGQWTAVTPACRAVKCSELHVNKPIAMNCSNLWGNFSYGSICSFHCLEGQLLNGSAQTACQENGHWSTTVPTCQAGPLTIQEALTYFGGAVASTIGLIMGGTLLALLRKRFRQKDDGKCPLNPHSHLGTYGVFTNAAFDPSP

P-selectin [2] = target: T2, P-selectin; assay: Antagonist activity at P-selectin (unknown origin) by surface plasmon resonance-based dynamic assay
Mus musculus = assay: Inhibition of TNFalpha-induced decrease in leukocyte rolling flux in mouse cremaster at 100 mg/kg, iv; assay type: functional, organism-based; design: dose 100 mg/kg
Outline: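 Intravital microscopy of mouse cremaster. Mice receive rmTNFα in 150 μL saline. Compound in saline, or saline alone, is given intrajugularly at 100 mg/kg. Leukocyte rolling is read before and 10 min after injection. Means of 5 readings per venule, 10 venules per mouse, 5–6 mice per condition (±SEM).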

SMILES | IC50 (E-selectin) | IC50 (P-selectin [1]) | IC50 (P-selectin [2]) | inhibition (Mus musculus)
CC(C)OC(=O)[C@H](O[C@@H]1O[C@@H](C)[C@@H](O)[C@@H](O)[C@@H]1O)[C@@H](O[C@@H]1O[C@H](CO)[C@H](O)[C@H](O[C@H](Cc2ccccc2)C(=O)O)[C@H]1OC(=O)c1ccccc1)C(=O)OC(C)C | 220 µM | 190 µM | 34 µM | 
CC(C)OC(=O)[C@H](O[C@H]1O[C@@H](CO)[C@H](OC(=O)c2ccccc2)[C@@H](O[C@@H](Cc2ccccc2)C(=O)O)[C@H]1OC(=O)c1ccccc1)[C@@H](O[C@H]1O[C@@H](C)[C@@H](O)[C@@H](O)[C@@H]1O)C(=O)OCCc1cn(CCCCCOC(=O)[C@H](O[C@@H]2O[C@@H](C)[C@@H](O)[C@@H](O)[C@H]2O)[C@@H](O[C@@H]2O[C@H](CO)[C@H](OC(=O)c3ccccc3)[C@H](O[C@H](Cc3ccccc3)C(=O)O)[C@H]2OC(=O)c2ccccc2)C(=O)OC(C)C)nn1 |  |  | 8 µM | 
COC(=O)[C@H](O[C@@H]1O[C@H](CO)[C@H](OC(=O)c2ccccc2)[C@H](O[C@H](Cc2ccccc2)C(=O)O)[C@H]1OC(=O)c1ccccc1)[C@@H](O[C@@H]1O[C@@H](C)[C@@H](O)[C@@H](O)[C@@H]1O)C(=O)OC(C)C |  |  | 16 µM | 
CC(=O)N[C@H]1[C@H]([C@H](O)[C@H](O)CO)O[C@@](O[C@H]2[C@@H](O)[C@@H](CO)O[C@@H](O[C@@H]([C@H](O[C@@H]3O[C@@H](C)[C@@H](O)[C@@H](O)[C@@H]3O)[C@H](C=O)NC(C)=O)[C@H](O)CO)[C@@H]2O)(C(=O)O)C[C@@H]1O |  |  |  | Active
COC(=O)[C@H](O[C@@H]1O[C@@H](C)[C@@H](O)[C@@H](O)[C@@H]1O)[C@@H](O[C@@H]1O[C@H](CO)[C@H](OC(=O)c2ccccc2)[C@H](O[C@H](Cc2ccccc2)C(=O)O)[C@H]1OC(=O)c1ccccc1)C(=O)OC(C)C |  |  | 21 µM | 
COC(=O)[C@H](O[C@@H]1O[C@@H](C)[C@@H](O)[C@@H](O)[C@@H]1O)[C@@H](O[C@@H]1O[C@H](CO)[C@H](O)[C@H](O[C@H](Cc2ccccc2)C(=O)O)[C@H]1O)C(=O)OC | 5460 µM | 4840 µM |  | 
CC(C)OC(=O)[C@H](O[C@@H]1O[C@@H](C)[C@@H](O)[C@@H](O)[C@@H]1O)[C@@H](O[C@@H]1O[C@H](CO)[C@H](OC(=O)c2ccccc2)[C@H](O[C@H](Cc2ccccc2)C(=O)O)[C@H]1O)C(=O)OC(C)C |  |  | 19 µM | 
CC(C)OC(=O)[C@H](O[C@@H]1O[C@@H](C)[C@@H](O)[C@@H](O)[C@@H]1O)[C@@H](O[C@@H]1O[C@H](CO)[C@H](OC(=O)c2ccccc2)[C@H](O[C@H](Cc2ccccc2)C(=O)O)[C@H]1OC(=O)c1ccccc1)C(=O)OC(C)C | 76 µM | 67 µM | 8 µM | 
COC(=O)[C@H](O[C@@H]1O[C@@H](C)[C@@H](O)[C@@H](O)[C@@H]1O)[C@@H](O[C@@H]1O[C@H](CO)[C@H](O)[C@H](O[C@H](Cc2ccccc2)C(=O)O)[C@H]1OC(=O)c1ccccc1)C(=O)OC | 2080 µM | 1900 µM | 520 µM | 
COC(=O)[C@H](O[C@@H]1O[C@@H](C)[C@@H](O)[C@@H](O)[C@@H]1O)[C@@H](O[C@@H]1O[C@H](CO)[C@H](OC(=O)c2ccccc2)[C@H](O[C@H](Cc2ccccc2)C(=O)O)[C@H]1OC(=O)c1ccccc1)C(=O)OC | 140 µM | 110 µM | 18 µM | 
